Here are results for 25 compounds from ChEMBL document CHEMBL4257546, “Discovery of new FXR agonists based on 6-ECDCA binding properties by virtual screening and molecular docking” (Medchemcomm, 2018).

Molecules are shown by their SMILES. Calls of active or inactive are those of the source.

The target in data set [1] is T1, Bile acid receptor (Homo sapiens) (UniProt Q96RI1).
T1 sequence (whole entry): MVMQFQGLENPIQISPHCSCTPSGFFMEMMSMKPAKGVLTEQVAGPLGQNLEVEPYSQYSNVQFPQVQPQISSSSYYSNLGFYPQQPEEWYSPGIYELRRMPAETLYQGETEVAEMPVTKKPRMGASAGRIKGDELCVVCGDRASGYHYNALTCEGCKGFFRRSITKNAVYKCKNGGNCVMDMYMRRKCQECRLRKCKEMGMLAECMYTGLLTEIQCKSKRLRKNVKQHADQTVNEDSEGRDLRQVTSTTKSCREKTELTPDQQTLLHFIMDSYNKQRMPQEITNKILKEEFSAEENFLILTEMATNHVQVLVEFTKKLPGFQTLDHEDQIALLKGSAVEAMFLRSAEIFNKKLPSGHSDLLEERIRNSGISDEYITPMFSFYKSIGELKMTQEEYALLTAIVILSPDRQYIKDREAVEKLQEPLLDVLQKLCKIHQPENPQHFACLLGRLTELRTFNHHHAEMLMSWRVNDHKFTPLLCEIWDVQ
The experiment in a line: Transactivation of full-length FXR (unknown origin) expressed in HEK293 cells at 100 uM after 18 hrs by dual-glo luciferase reporter gene assay relative to CDCA. It counts as cell-based. The method, boiled down:
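HEK293 cells co-transfected by calcium phosphate with full-length FXR expression plasmid, FXRE-driven firefly luciferase reporter and Renilla normalization vector. Compound added at 100 μM 6 h after transfection; dual luciferase read 18 h later. Firefly normalized to Renilla, expressed as fold activation over untreated cells, then as percent of maximal fold induction by CDCA. At least two separate experiments, triplicate assays.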
In general terms: In a reporter assay the amount or activity of a reporter protein is the signal.

The test system of data set [2] is HEK293. The experiment in a line: Effect on renilla luciferase expression in HEK293 cells at 100 uM after 18 hrs by dual-glo luciferase reporter gene assay. Type of data set: ADME, cell-based. Particulars: human, hek293, 18 h. The gist of the method: (§1)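 HEK293 in DMEM with 10% FBS, 37 °C, 5% CO2; calcium phosphate co-transfection in serum-free medium with TK-FXRE-luc reporter (50 ng), Renilla vector (20 ng) and full-length FXR plasmid (30 ng) per well. Compounds added 6 h post-transfection, cells harvested 18 h later; Renilla luminescence (Dual-Glo) monitored as the cell-status control over 0.1–250 μM.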

In data set [3] the target is T2, Bile acid receptor (Homo sapiens, UniProt Q96RI1).
T2 sequence (Q96RI1 whole entry): T1 sequence (whole entry)
Nature of the data set: Transactivation of full-length FXR (unknown origin) expressed in HEK293 cells after 18 hrs by dual-glo luciferase reporter gene assay. It counts as cell-based.

The test system of data set [4] is HEK293. Nature of the data set: Cytotoxicity against HEK293 cells assessed as effect on renilla luciferase expression at 0.1 to 250 uM after 18 hrs by dual-glo luciferase reporter gene expression. It counts as cell-based. The note with it: human, hek293, 18 h. The method, boiled down: as §1

In the case of `O=C(CN(Cc1ccc2c(c1)OCO2)C1CCCC1)Nc1cccc2ccccc12`, the result in data set [1] was inactive. Moreover, in data set [2], the Activity result was “Non-Toxic”.

For `CCOC(=O)CC(c1ccc(F)cc1)C1CCN(C(=O)c2ccc([N+](=O)[O-])o2)CC1` (stereo unspecified), the outcome in data set [1] was inactive. Also, in data set [2], the Activity entry is reported as “Non-Toxic”.

In the case of `CC1(CSc2cccc(C(=O)NCc3cccs3)c2)NC(=O)NC1=O` (stereo unspecified), in data set [1], the outcome was inactive. The Activity entry in data set [2] is reported as “Non-Toxic”.

As for `Cc1cc(/N=N/Cc2ccccc2)nc(NS(=O)(=O)c2ccccc2Cl)n1`, the result in data set [1] was inactive. The Activity entry in data set [2] is listed as “Non-Toxic”.

On to `O=C(Nc1ccc(N2CCOCC2)cc1)c1ccccc1SC1CCS(=O)(=O)C1` (stereo unspecified), for which, in data set [1], the result was inactive. Further, the Activity entry in data set [2] is given as “Non-Toxic”.

As for `COC(=O)/C=C/c1ccc(OCC(=O)NC2c3ccccc3-c3ccccc32)c(OC)c1`, the outcome in data set [1] was inactive. Also, the Activity result in data set [2] is “Non-Toxic”.

With `CS(=O)(=O)N1CCC(NC(=O)CC(NC(N)=O)c2ccccc2F)CC1` (stereo unspecified), the outcome in data set [1] was inactive. Further, the Activity result in data set [2] is “Non-Toxic”.

For `O=C(COc1ccccc1Cl)NNC(=O)c1cccc(NS(=O)(=O)c2ccc3c(c2)OCCCO3)c1`, the outcome in data set [1] was inactive. In addition, the Activity result in data set [2] was “Non-Toxic”.

As for `CC(NS(=O)(=O)c1ccccc1F)C(=O)Cc1nc2ccccc2[nH]1` (stereo unspecified), in data set [1], the outcome was inactive. Further, in data set [2], the Activity entry is on record as “Non-Toxic”.

For `O=C(Nc1ccccc1)Nc1ccccc1NS(=O)(=O)c1ccccc1`, in data set [1], the outcome was inactive. The Activity entry in data set [2] is listed as “Non-Toxic”.

For `O=C(O)c1ccccc1-c1ccccc1C(=O)N1CCN(Cc2ccc3c(c2)OCO3)CC1`, the Efficacy in data set [1] amounted to 55.1%. In addition, it took 5.99 µM to reach a half-maximal effect in data set [3] (EC50). Moreover, the Activity result in data set [2] and in data set [4] was “Non-Toxic” throughout.

For the compound `COc1ccc(CN(C)C(=O)c2c[nH]c3ccccc23)cc1F`, the result in data set [1] was inactive. The Activity result in data set [2] is recorded as “Non-Toxic”.

Regarding `COc1ccc(Nc2ccc(NC(=O)c3ccccc3NS(=O)(=O)c3cc(C)ccc3C)cc2)cc1`, the outcome in data set [1] was inactive. For the same compound, in data set [2], the Activity entry is recorded as “Non-Toxic”.

Take `NC(=O)CSc1ccccc1NCC(=O)Nc1ccc(Cl)cc1Cl`: the result in data set [1] was inactive. In addition, the Activity result in data set [2] was “Non-Toxic”.

For `Cc1cc(CNC(=O)c2ccccc2SC2CCS(=O)(=O)C2)ccc1F` (stereo unspecified), in data set [1], the result was inactive. Also, the Activity result in data set [2] is given as “Non-Toxic”.

With `Nc1nc(CSc2nnnn2Cc2ccccc2)nc(Nc2ccccc2)n1`, the result in data set [1] was inactive. In data set [2], the Activity entry is reported as “Non-Toxic”.

For the compound `CNC(=O)C1CN(CC(=O)Nc2cc(C)c(Cl)cc2OC)c2ccccc2O1` (stereo unspecified), in data set [1], the result was inactive. The Activity entry in data set [2] was “Non-Toxic”.

On to `CN(Cc1ccc(N2CCCCC2)cc1)C(=O)c1n[nH]c(=O)c2ccccc12`, for which, in data set [1], the Efficacy amounted to 60.3%. Also, a half-maximal effect in data set [3] (EC50) was put at 14.4 µM. Further, the Activity entry in data set [2] and in data set [4] was “Non-Toxic” in each case.

As for `NC(=O)CSc1ccccc1NC(=O)Nc1ccc(Cl)c(Cl)c1`, in data set [1], the outcome was inactive. Moreover, in data set [2], the Activity result is “Non-Toxic”.

In data set [1], `COc1cc([N+](=O)[O-])ccc1NC(=O)CNc1ccccc1N1CCCC1=O` displayed an Efficacy of 120%. Further, the EC50 (usually the midpoint of the concentration-response curve) in data set [3] was determined as 4.33 µM. Besides, the Activity entry in data set [2] and in data set [4] was “Non-Toxic” throughout.

`CCn1c(CNc2ccc(Cl)cc2)nnc1SCC(=O)NNC(=O)c1ccc(Cl)cc1`: in data set [1], the result was inactive. For the same compound, in data set [2], the Activity entry is recorded as “Non-Toxic”.

Take `CC(Sc1nnc(C2CCCC2)[nH]1)C(=O)Nc1sccc1C(N)=O` (stereo unspecified): the result in data set [1] was inactive. Also, the Activity entry in data set [2] was “Non-Toxic”.

Take `O=C(CN1CC(C(=O)N2CCCCC2)Oc2ccccc21)NC(=O)NCc1ccco1` (stereo unspecified): the result in data set [1] was inactive. Besides, in data set [2], the Activity result is listed as “Non-Toxic”.

Regarding `Cc1nn(-c2ccccc2)c(N)c1C(O)(CC(=O)C(F)(F)F)C(F)(F)F` (stereo unspecified), in data set [1], the result was inactive. The Activity result in data set [2] is given as “Non-Toxic”.

Regarding `Cc1ccc([N+](=O)[O-])cc1NCC(=O)Nc1cc(C(F)(F)F)ccc1-n1cncn1`, the result in data set [1] was inactive. Also, the Activity result in data set [2] is on record as “Non-Toxic”.
